From ChEMBL document CHEMBL1129253, “Synthesis and pharmacological activity of triazole derivatives inhibiting eosinophilia” (1996)

Assays:
Rattus norvegicus [1] = experiment: Tested for sephadex-induced lung Eosinophilia inhibition at 30 mg/kg in rat; assay type: functional
Procedure, shortened: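 Male Wistar rats (5/group) received 1 mL Sephadex G-200 (0.5 mg/mL in saline, boiled 5 h) by tail vein on days 0, 3 and 5. Drug or vehicle was given ip 10 min before each injection. On day 7, lungs were lavaged three times with heparinized PBS at 37 °C. Eosinophils and total cells were counted in Hinkelman reagent. % inhibition compares group-mean eosinophil/total ratios with vehicle.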

Rattus norvegicus [2] = experiment: Inhibitory activity against eosinophilia when administered orally in rats; details: po, read-out: ID50 (the source's name)
Rattus norvegicus [3] = experiment: Inhibitory activity against eosinophilia when administered intraperitoneally in rats; details: ip, read-out: ID50 (the source's name)

SMILES: C/N=C(\S)c1nccnc1N
- inhibition in vivo at 30 mg/kg (Rattus norvegicus [1]): 27%

SMILES: C/N=C(\S)c1[nH]cnc1N
- inhibition in vivo at 30 mg/kg (Rattus norvegicus [1]): 5%

SMILES: Nc1ncnn1/C(S)=N/c1ccccc1
- inhibition in vivo at 30 mg/kg (Rattus norvegicus [1]): -7%

SMILES: Nc1ncnn1/C(S)=N/Cc1ccccc1
- inhibition in vivo at 30 mg/kg (Rattus norvegicus [1]): 40%

SMILES: C/N=C(\S)n1nc(N)nc1N
- inhibition in vivo at 30 mg/kg (Rattus norvegicus [1]): 53%

SMILES: CNC(=S)n1nc(-c2ccc(OC)cc2)nc1N
- inhibition in vivo at 30 mg/kg (Rattus norvegicus [1]): 70%

SMILES: Nc1ncnn1/C(S)=N/CCCCCO
- inhibition in vivo at 30 mg/kg (Rattus norvegicus [1]): -17%

SMILES: C/N=C(\S)c1ncccc1N
- inhibition in vivo at 30 mg/kg (Rattus norvegicus [1]): 9%

SMILES: C/N=C(\S)n1nc(-c2ccc(C)cc2)nc1N
- inhibition in vivo at 30 mg/kg (Rattus norvegicus [1]): 65%

SMILES: C/N=C(\S)n1cnc(N)n1
- inhibition in vivo at 30 mg/kg (Rattus norvegicus [1]): 25%

SMILES: Nc1ncnn1/C(S)=N/C1CCCCC1
- inhibition in vivo at 30 mg/kg (Rattus norvegicus [1]): 31%

SMILES: C/N=C(\S)n1nc(-c2ccc(Cl)cc2)nc1N
- inhibition in vivo at 30 mg/kg (Rattus norvegicus [1]): 88%
- ED50 (Rattus norvegicus [2]): 0.3 mg/kg
- ED50 (Rattus norvegicus [3]): 0.07 mg/kg

SMILES: CN(C)C(=S)n1ncnc1N
- inhibition in vivo at 30 mg/kg (Rattus norvegicus [1]): 34%

SMILES: C/N=C(\S)n1nc(C)nc1N
- inhibition in vivo at 30 mg/kg (Rattus norvegicus [1]): 13%

SMILES: CCOCCC/N=C(\S)n1ncnc1N
- inhibition in vivo at 30 mg/kg (Rattus norvegicus [1]): 1%

SMILES: C/N=C(\S)c1c[nH]nc1N
- inhibition in vivo at 30 mg/kg (Rattus norvegicus [1]): -22%

SMILES: C/N=C(\S)Nc1ccc(-c2nc(N)n(/C(S)=N/C)n2)cc1
- inhibition in vivo at 30 mg/kg (Rattus norvegicus [1]): 31%

SMILES: CCCCCC/N=C(\S)n1ncnc1N
- inhibition in vivo at 30 mg/kg (Rattus norvegicus [1]): -1%

SMILES: C/N=C(\S)n1nc(-c2ccc(C#N)cc2)nc1N
- inhibition in vivo at 30 mg/kg (Rattus norvegicus [1]): 87%

SMILES: S=C(NC1CCCCC1)n1cncn1
- inhibition in vivo at 30 mg/kg (Rattus norvegicus [1]): 0%

SMILES: C/N=C(\S)c1sccc1N
- inhibition in vivo at 30 mg/kg (Rattus norvegicus [1]): 4%

SMILES: C/N=C(\S)n1nnnc1N
- inhibition in vivo at 30 mg/kg (Rattus norvegicus [1]): 53%

SMILES: CCC/N=C(\S)n1ncnc1N
- inhibition in vivo at 30 mg/kg (Rattus norvegicus [1]): 93%

SMILES: C/N=C(\S)n1nc(-c2ccccc2)nc1N
- inhibition in vivo at 30 mg/kg (Rattus norvegicus [1]): 54%

SMILES: CCOC(=O)C(=O)Nc1ccc(-c2nc(N)n(/C(S)=N/C)n2)cc1
- inhibition in vivo at 30 mg/kg (Rattus norvegicus [1]): 49%

SMILES: CCCC/N=C(\S)n1ncnc1N
- inhibition in vivo at 30 mg/kg (Rattus norvegicus [1]): 21%

SMILES: CNC(=S)n1ncnc1NC
- inhibition in vivo at 30 mg/kg (Rattus norvegicus [1]): -1%

SMILES: C/N=C(\S)c1cccnc1N
- inhibition in vivo at 30 mg/kg (Rattus norvegicus [1]): 27%

SMILES: CSC(=S)n1ncnc1N
- inhibition in vivo at 30 mg/kg (Rattus norvegicus [1]): 36%

SMILES: CNC(=S)n1nc(SC)nc1N
- inhibition in vivo at 30 mg/kg (Rattus norvegicus [1]): 54%

SMILES: C/N=C(\S)c1ccccc1N
- inhibition in vivo at 30 mg/kg (Rattus norvegicus [1]): 47%

SMILES: C/N=C(\S)n1ncnc1N
- inhibition in vivo at 30 mg/kg (Rattus norvegicus [1]): 93%

SMILES: C/N=C(\S)n1nccc1N
- inhibition in vivo at 30 mg/kg (Rattus norvegicus [1]): 27%

SMILES: CS(=O)(=O)n1ncnc1N
- inhibition in vivo at 30 mg/kg (Rattus norvegicus [1]): -40%

SMILES: CNC(=O)n1ncnc1N
- inhibition in vivo at 30 mg/kg (Rattus norvegicus [1]): 40%
